Experimental data: ChEMBL document CHEMBL3588831, “Synthesis and in Vivo Evaluation of [123I]Melanin-Targeted Agents” (J Med Chem, 2015); call rule not given here

Experiments:
[1] = Retention time of the compound by HPLC method; assay type: physicochemical
Brain = assay: Drug distribution in brain of C57BL/6J mouse bearing mouse B16F0 cells at 18 to 20 MBq, iv measured over 72 hrs by SPECT imaging study; assay type: ADME, organism-based; conditions: in vivo
Outline: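 Female C57BL/6J mice bearing s.c. B16F0 tumors (11 days growth) received 18−20 MBq in 100 μL via lateral tail vein (n = 3). Isoflurane anesthesia (5% induction, 2−2.5% maintenance) on a 37 °C heating pad. Planar γ-camera imaging at 10−60 min (5 min frames), 3 and 6 h, 24, 48 and 72 h. Radioactivity localization assessed visually.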

[2] = Drug distribution in eyes of C57BL/6J mouse bearing mouse B16F0 cells at 18 to 20 MBq, iv measured over 72 hrs by SPECT imaging study; assay type: ADME, organism-based, Eye; conditions: in vivo
Outline: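 Female C57BL/6J mice (5–6 weeks) were inoculated s.c. on the left flank with 3 × 10^5 B16F0 cells in PBS and used after 11 days, with tumors 2–12 mm. Each received 18–20 MBq in 100 μL by lateral tail vein (n = 3 per tracer). Planar SPECT was done under isoflurane at 10–60 min, 3, 6, 24, 48 and 72 h. ROI pixel values were decay-corrected.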

Mus musculus [3] = assay: Biodistribution in tumor of C57BL/6J mouse bearing mouse B16F0 cells at 0.37 to 1.85 MBq, iv after 16 hrs by gamma counting method; assay type: ADME, organism-based; conditions: in vivo
Outline: (§1)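 Female C57BL/6J mice (5−6 weeks), s.c. inoculated on left flank with 3 × 10^5 B16F0 cells in Ca2+/Mg2+-free PBS, used 11 days later (tumors 2−12 mm). Radiotracer given via tail vein in 100 μL (~0.37 MBq for 1−24 h, 1.85 MBq for 48 h). Organs dissected, weighed, γ-counted, decay corrected. Expressed as % ID/g against injected-dose dilutions. Mean ± SEM, n = 5.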

Mus musculus [4] = assay: Biodistribution in tumor of C57BL/6J mouse bearing mouse B16F0 cells at 0.37 to 1.85 MBq, iv after 24 hrs by gamma counting method; assay type: ADME, organism-based; conditions: in vivo; outline: as §1
Mus musculus [5] = assay: Biodistribution in large gastrointestinal tract of C57BL/6J mouse bearing mouse B16F0 cells at 0.37 to 1.85 MBq, iv after 3 hrs by gamma counting method; assay type: ADME, organism-based, Large intestine; conditions: in vivo; outline: as §1
Mus musculus [6] = assay: Biodistribution in large gastrointestinal tract of C57BL/6J mouse bearing mouse B16F0 cells at 0.37 to 1.85 MBq, iv after 6 hrs by gamma counting method; assay type: ADME, organism-based; conditions: in vivo; outline: as §1
Mus musculus [7] = assay: Biodistribution in large gastrointestinal tract of C57BL/6J mouse bearing mouse B16F0 cells at 0.37 to 1.85 MBq, iv after 48 hrs by gamma counting method; assay type: ADME, organism-based; conditions: in vivo; outline: as §1
Mus musculus [8] = assay: Biodistribution in small gastrointestinal tract of C57BL/6J mouse bearing mouse B16F0 cells at 0.37 to 1.85 MBq, iv after 24 hrs by gamma counting method; assay type: ADME, organism-based, Small intestine; conditions: in vivo; outline: as §1
Mus musculus [9] = assay: Biodistribution in thyroid gland of C57BL/6J mouse bearing mouse B16F0 cells at 0.37 to 1.85 MBq, iv after 6 hrs by gamma counting method; assay type: ADME, organism-based; conditions: in vivo; outline: as §1
Mus musculus [10] = assay: Biodistribution in thyroid gland of C57BL/6J mouse bearing mouse B16F0 cells at 0.37 to 1.85 MBq, iv after 24 hrs by gamma counting method; assay type: ADME, organism-based; conditions: in vivo; outline: as §1
Mus musculus [11] = assay: Biodistribution in thyroid gland of C57BL/6J mouse bearing mouse B16F0 cells at 0.37 to 1.85 MBq, iv after 48 hrs by gamma counting method; assay type: ADME, organism-based; conditions: in vivo; outline: as §1
Spleen [12] = assay: Biodistribution in spleen of C57BL/6J mouse bearing mouse B16F0 cells at 0.37 to 1.85 MBq, iv after 3 hrs by gamma counting method; assay type: ADME, organism-based; conditions: in vivo; outline: as §1
Spleen [13] = assay: Biodistribution in spleen of C57BL/6J mouse bearing mouse B16F0 cells at 0.37 to 1.85 MBq, iv after 24 hrs by gamma counting method; assay type: ADME, organism-based; conditions: in vivo; outline: as §1
Liver [14] = assay: Biodistribution in liver of C57BL/6J mouse bearing mouse B16F0 cells at 0.37 to 1.85 MBq, iv after 3 hrs by gamma counting method; assay type: ADME, organism-based; conditions: in vivo; outline: as §1
Liver [15] = assay: Biodistribution in liver of C57BL/6J mouse bearing mouse B16F0 cells at 0.37 to 1.85 MBq, iv after 6 hrs by gamma counting method; assay type: ADME, organism-based; conditions: in vivo; outline: as §1
Liver [16] = assay: Biodistribution in liver of C57BL/6J mouse bearing mouse B16F0 cells at 0.37 to 1.85 MBq, iv after 24 hrs by gamma counting method; assay type: ADME, organism-based; conditions: in vivo; outline: as §1
Liver [17] = assay: Biodistribution in liver of C57BL/6J mouse bearing mouse B16F0 cells at 0.37 to 1.85 MBq, iv after 48 hrs by gamma counting method; assay type: ADME, organism-based; conditions: in vivo; outline: as §1
Kidney [18] = assay: Biodistribution in kidney of C57BL/6J mouse bearing mouse B16F0 cells at 0.37 to 1.85 MBq, iv after 1 hr by gamma counting method; assay type: ADME, organism-based; conditions: in vivo; outline: as §1
Kidney [19] = assay: Biodistribution in kidney of C57BL/6J mouse bearing mouse B16F0 cells at 0.37 to 1.85 MBq, iv after 6 hrs by gamma counting method; assay type: ADME, organism-based; conditions: in vivo; outline: as §1
Kidney [20] = assay: Biodistribution in kidney of C57BL/6J mouse bearing mouse B16F0 cells at 0.37 to 1.85 MBq, iv after 16 hrs by gamma counting method; assay type: ADME, organism-based; conditions: in vivo; outline: as §1
Kidney [21] = assay: Biodistribution in kidney of C57BL/6J mouse bearing mouse B16F0 cells at 0.37 to 1.85 MBq, iv after 24 hrs by gamma counting method; assay type: ADME, organism-based; conditions: in vivo; outline: as §1
Mus musculus [22] = assay: Whole body clearance in C57BL/6J mouse bearing mouse B16F0 cells at 0.37 to 1.85 MBq, iv after 16 hrs by gamma counting method; assay type: ADME, organism-based; conditions: in vivo
[23] = Ratio of AUC in tumor to skin of C57BL/6J mouse bearing mouse B16F0 cells at 0.37 to 1.85 MBq, iv by gamma counting method; assay type: ADME, organism-based; conditions: in vivo
Outline: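 Biodistribution in B16F0-bearing C57BL/6J mice given i.v. tail-vein tracer (~0.37 MBq for 1–24 h, 1.85 MBq for 48 h). Sacrifice at 1, 3, 6, 16, 24 and 48 h, then organs dissected, weighed and γ-counted as decay-corrected % ID/g. Tumor AUC divided by each organ AUC; mean of ratios ± SEM, n = 5.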

[24] = Stability in eyes of C57BL/6J mouse bearing mouse B16F0 cells assessed as intact parent compound level at 0.37 to 1.85 MBq, iv after 24 hrs by radio-HPLC and radio-TLC method; assay type: ADME, organism-based, Eye; conditions: in the assay text read “20 MBq” for “0.37 to 1.85 MBq”, read-out: Stability
Outline: (§2)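 Tumor-bearing C57BL/6J mice were sampled 3 and 24 h after i.v. tracer. Tissue was sonicated in CH3CN/water (3:2) with cold iodo standard and KI, then centrifuged. Urine was diluted and spiked; plasma was spiked, with CH3CN precipitation for TLC. Intact fraction came from silica radio-TLC (spot matching standard Rf) and radio-HPLC with precolumn/C18 column switching.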

Plasma = assay: Stability in plasma of C57BL/6J mouse bearing mouse B16F0 cells assessed as drug degradation at 0.37 to 1.85 MBq, iv after 24 hrs by radio-HPLC and radio-TLC method; assay type: ADME, organism-based; conditions: in vivo, in the assay text read “20 MBq” for “0.37 to 1.85 MBq”; outline: as §2

| SMILES | Retention_time [1] [min] | Drug uptake (Brain) | Drug uptake [2] | Drug uptake (Mus musculus [3]) [% ID/g] | Drug uptake (Mus musculus [4]) [% ID/g] | Drug uptake (Mus musculus [5]) [% ID/g] | Drug uptake (Mus musculus [6]) [% ID/g] | Drug uptake (Mus musculus [7]) [% ID/g] | Drug uptake (Mus musculus [8]) [% ID/g] | Drug uptake (Mus musculus [9]) [% ID/g] | Drug uptake (Mus musculus [10]) [% ID/g] | Drug uptake (Mus musculus [11]) [% ID/g] | Drug uptake (Spleen [12]) [% ID/g] | Drug uptake (Spleen [13]) [% ID/g] | Drug uptake (Liver [14]) [% ID/g] | Drug uptake (Liver [15]) [% ID/g] | Drug uptake (Liver [16]) [% ID/g] | Drug uptake (Liver [17]) [% ID/g] | Drug uptake (Kidney [18]) [% ID/g] | Drug uptake (Kidney [19]) [% ID/g] | also measured |
| --- | --- | --- | --- | --- | --- | --- | --- | --- | --- | --- | --- | --- | --- | --- | --- | --- | --- | --- | --- | --- | --- |
| O=C(CN1Cc2ccccc2C1=O)N1C[C@H]2CN(Cc3ccc([123I])cc3)C[C@H]2C1 | 16.7 | Not Active | Active | 11.6 | 7.8 | 21.4 | 23.1 | 0.1 | 0.3 | 2.8 | 1 | 3.4 | 0.5 | 0.05 | 5.6 | 3.1 | 0.4 | 0.2 | 15.8 | 4.1 | Drug uptake (Kidney [20]): 1 % ID/g; Drug uptake (Kidney [21]): 0.5 % ID/g; CL (Mus musculus [22]): > 98%; Ratio [23]: 23.1; remaining at 24 h [24]: 80%; Stability (Plasma): Unstable |
| O=C(c1ccc2c(n1)NCCC2)N1CCN(Cc2ccc([123I])cc2)CC1 | 16.6 | Not Active | Active | 20.4 | 12.9 | 59.6 | 87.1 | 0.2 | 0.8 | 2.7 | 2 | 2.1 | 2 | 0.2 | 13.2 | 6.3 | 0.8 | 0.2 | 15.6 | 10 | Drug uptake (Kidney [20]): 1.2 % ID/g; Drug uptake (Kidney [21]): 1 % ID/g; CL (Mus musculus [22]): > 98%; Ratio [23]: 40.9; remaining at 24 h [24]: 35%; Stability (Plasma): Unstable |
| O=C(c1ccc2cccnc2n1)N1CCN(Cc2ccc([123I])cc2)CC1 | 12.2 | Not Active | Active | 18.4 | 14.4 | 11.9 | 18.6 | 0.3 | 0.9 | 3.5 | 2.9 | 5.3 | 2.3 | 0.5 | 13.4 | 10.1 | 1.8 | 0.7 | 7.5 | 5.2 | Drug uptake (Kidney [20]): 1.6 % ID/g; Drug uptake (Kidney [21]): 1.4 % ID/g; CL (Mus musculus [22]): > 98%; Ratio [23]: 45.3; remaining at 24 h [24]: 35%; Stability (Plasma): Unstable |
| O=C(CN1Cc2ccccc2C1=O)NC1CCN(Cc2ccc([123I])cc2)CC1 | 14.8 | Not Active | Active | 18.1 | 15.2 | 10.9 | 17.6 | 0.6 | 3.8 | 3.1 | 2.6 | 2.4 | 7.6 | 1.2 | 38.8 | 35.1 | 7.8 | 1.9 | 8 | 5 | Drug uptake (Kidney [20]): 1.8 % ID/g; Drug uptake (Kidney [21]): 1.9 % ID/g; CL (Mus musculus [22]): > 98%; Ratio [23]: 24.4; remaining at 24 h [24]: 80%; Stability (Plasma): Unstable |
